Laboratory results taken from ChEMBL document CHEMBL2311383, “Discovery of piperazin-1-ylpyridazine-based potent and selective stearoyl-CoA desaturase-1 inhibitors for the treatment of obesity and metabolic syndrome” (J Med Chem, 2013).
Activity calls are given as the source filed them. The rule behind the calls is not given here.

What was measured:
[1] = biological target: Acyl-CoA (8-3)-desaturase (Rattus norvegicus) (UniProt Q920R3); experiment: Inhibition of delta5 desaturase in Sprague-Dawley rat liver microsome at 10 uM; assay type: microsomes
Sequence of Acyl-CoA (8-3)-desaturase (Rattus norvegicus) (Q920R3 whole entry, looked up): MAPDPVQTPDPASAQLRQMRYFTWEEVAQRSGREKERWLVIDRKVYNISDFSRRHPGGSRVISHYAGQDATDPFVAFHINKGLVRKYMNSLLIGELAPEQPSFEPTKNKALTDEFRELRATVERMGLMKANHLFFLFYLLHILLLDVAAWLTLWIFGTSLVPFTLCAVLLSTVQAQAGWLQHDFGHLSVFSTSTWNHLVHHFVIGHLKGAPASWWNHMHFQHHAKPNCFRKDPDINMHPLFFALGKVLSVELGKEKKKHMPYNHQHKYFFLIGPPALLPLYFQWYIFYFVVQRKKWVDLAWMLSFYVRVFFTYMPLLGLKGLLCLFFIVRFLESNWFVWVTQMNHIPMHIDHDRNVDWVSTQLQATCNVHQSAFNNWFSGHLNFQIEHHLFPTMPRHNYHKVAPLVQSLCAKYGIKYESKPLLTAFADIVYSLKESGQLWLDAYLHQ

[2] = Apparent permeability from basolateral to apical side in human Caco2 cells; assay type: ADME, cell-based; details: Caco-2
Method in brief: (§1)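 Caco-2 monolayers; apparent permeability a-to-b and b-to-a reported in 10⁻⁶ cm/s.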

[3] = Metabolic stability in rat liver microsome after 30 mins by LC/MS/MS analysis; assay type: ADME; details: liver microsomes, read-out: Stability
Method in brief: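 Compound incubated 30 min with rat liver microsomes; percent parent remaining by LC/MS/MS.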

[4] = Apparent permeability from apical to basolateral side in human Caco2 cells; assay type: ADME, cell-based; details: Caco-2; method in brief: as §1
Rattus norvegicus [5] = experiment: In vivo inhibition of SCD1 in Lewis rat liver microsome at 1 mg/kg, po after 4 hrs
[6] = biological target: Acyl-CoA 6-desaturase (Rattus norvegicus) (UniProt Q9Z122); experiment: Inhibition of delta6 desaturase in Sprague-Dawley rat liver microsome using cis,cis-9,12-octadecadienoic acid substrate at 10 uM
Sequence of Acyl-CoA 6-desaturase (Rattus norvegicus) (Q9Z122 whole entry, looked up): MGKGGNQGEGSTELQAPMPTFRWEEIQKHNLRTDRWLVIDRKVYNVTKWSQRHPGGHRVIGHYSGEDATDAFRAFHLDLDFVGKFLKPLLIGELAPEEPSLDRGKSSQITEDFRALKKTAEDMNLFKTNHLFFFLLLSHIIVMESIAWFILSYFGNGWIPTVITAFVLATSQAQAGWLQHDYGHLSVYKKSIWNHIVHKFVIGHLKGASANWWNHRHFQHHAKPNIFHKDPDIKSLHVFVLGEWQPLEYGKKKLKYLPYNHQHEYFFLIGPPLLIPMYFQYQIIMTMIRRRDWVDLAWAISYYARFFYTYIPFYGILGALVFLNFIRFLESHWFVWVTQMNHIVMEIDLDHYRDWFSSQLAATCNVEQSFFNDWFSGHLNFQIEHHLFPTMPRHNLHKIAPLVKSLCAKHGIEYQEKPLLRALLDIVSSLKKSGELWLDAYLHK

Acyl-CoA desaturase 1 = biological target: T1, Acyl-CoA desaturase 1 (Mus musculus, UniProt P13516); experiment: Inhibition of SCD1 in ICR mouse liver microsome using [9,10 3H]- stearoyl-Coenzyme A substrate assessed as decreased production of tritiated water after 20 min by scintillation counting analysis
T1 sequence (P13516 whole entry): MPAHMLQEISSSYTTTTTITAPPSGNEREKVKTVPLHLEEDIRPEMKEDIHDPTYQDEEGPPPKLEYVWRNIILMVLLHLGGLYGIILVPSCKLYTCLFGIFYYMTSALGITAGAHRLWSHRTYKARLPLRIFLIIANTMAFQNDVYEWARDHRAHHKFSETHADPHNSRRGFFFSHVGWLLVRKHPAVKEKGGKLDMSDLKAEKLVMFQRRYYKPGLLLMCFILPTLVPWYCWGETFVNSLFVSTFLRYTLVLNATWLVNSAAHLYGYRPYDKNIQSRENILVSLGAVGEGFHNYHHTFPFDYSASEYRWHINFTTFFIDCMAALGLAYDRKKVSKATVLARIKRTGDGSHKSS

[7] = Oral bioavailability in Lewis rat at 5 mg/kg; assay type: ADME, organism-based; details: in vivo
Method in brief: (§2)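 Lewis rats, IV 3 mg/kg and PO 10 mg/kg unless otherwise stated (some at PO 5 mg/kg, IV 1 mg/kg, or IV 1/PO 2 mg/kg). At least two rats IV, three rats PO, averaged. Plasma t1/2 (h), AUC 0–∞ (μM·h), Vss (L/kg), clearance ((L/h)/kg), Cmax (μM), Tmax (h), oral bioavailability (%).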

[8] = Cmax in Lewis rat at 5 mg/kg, po; assay type: ADME, organism-based; design: dose 5 mg/kg, route oral; details: in vivo; method in brief: as §2
[9] = Tmax in Lewis rat at 5 mg/kg, po; assay type: ADME, organism-based; design: dose 5 mg/kg, route oral; details: in vivo; method in brief: as §2
[10] = Clearance in Lewis rat at 3 mg/kg, iv; assay type: ADME, organism-based; design: dose 3 mg/kg, route intravenous; details: in vivo; method in brief: as §2
[11] = Volume of distribution at steady state in Lewis rat at 3 mg/kg, iv; assay type: ADME, organism-based; design: dose 3 mg/kg, route intravenous; details: in vivo, read-out: Vdss; method in brief: as §2
[12] = Half life in Lewis rat at 3 mg/kg, iv; assay type: ADME, organism-based; design: dose 3 mg/kg, route intravenous; details: in vivo; method in brief: as §2
Rattus norvegicus [13] = experiment: In vivo inhibition of SCD1 in Lewis rat liver microsome at 15 mg/kg, ip administered qd for 2 days; assay type: functional; details: 48 h, route intraperitoneal
Method in brief: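 Lewis rats fed high-carbohydrate diet for one week, fasted 4 h, then dosed orally (0.1–1 mg/kg in 0.2% Tween 20/1% CMC; n = 4), killed 4 h later; ip arm 15 mg/kg once daily for two days. Liver microsomes prepared, SCD1 activity measured by tritiated water release from [9,10-3H]stearoyl-CoA. Mean ± SD of at least four rats.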

[14] = Clearance in Lewis rat at 1 mg/kg, iv; assay type: ADME, organism-based; design: dose 1 mg/kg, route intravenous; details: in vivo; method in brief: as §2
[15] = AUC (0 to infinity) in Lewis rat at 1 mg/kg, iv; assay type: ADME, organism-based; design: time infinity, dose 1 mg/kg, route intravenous; details: plasma; method in brief: as §2
[16] = Volume of distribution at steady state in Lewis rat at 1 mg/kg, iv; assay type: ADME, organism-based; design: dose 1 mg/kg, route intravenous; details: in vivo, read-out: Vdss; method in brief: as §2
[17] = Half life in Lewis rat at 1 mg/kg, iv; assay type: ADME, organism-based; design: dose 1 mg/kg, route intravenous; details: in vivo; method in brief: as §2
[18] = Oral bioavailability in Lewis rat at 2 mg/kg; assay type: ADME, organism-based; details: in vivo; method in brief: as §2
[19] = AUC (0 to infinity) in Lewis rat at 2 mg/kg, po; assay type: ADME, organism-based; design: time infinity, dose 2 mg/kg, route oral; details: plasma; method in brief: as §2
[20] = Tmax in Lewis rat at 2 mg/kg, po; assay type: ADME, organism-based; design: dose 2 mg/kg, route oral; details: in vivo; method in brief: as §2
[21] = Cmax in Lewis rat at 2 mg/kg, po; assay type: ADME, organism-based; design: dose 2 mg/kg, route oral; details: in vivo; method in brief: as §2
[22] = Oral bioavailability in Lewis rat at 10 mg/kg; assay type: ADME, organism-based; details: in vivo; method in brief: as §2
[23] = Cmax in Lewis rat at 10 mg/kg, po; assay type: ADME, organism-based; design: dose 10 mg/kg, route oral; details: in vivo; method in brief: as §2
[24] = Tmax in Lewis rat at 10 mg/kg, po; assay type: ADME, organism-based; design: dose 10 mg/kg, route oral; details: in vivo; method in brief: as §2

inhibition [1]	Papp B→A [2] [×10⁻⁶ cm/s]	remaining at 0.5 h [3] [%]	Papp A→B [4] [×10⁻⁶ cm/s]	inhibition [6]	IC50 (Acyl-CoA desaturase 1) [nM]	clearance [10] [mL/min/kg]	Vd [11] [L/kg]	half-life [12] [h]	SMILES	inhibition in vivo at 15 mg/kg (Rattus norvegicus [13]) [%]	also measured
inactive	2	65	2	inactive	7				O=C(Nc1ccc(Cl)cc1)c1ccc(N2CCN(C(=O)c3ccccc3C(F)(F)F)CC2)nn1		inhibition (Rattus norvegicus [5]): Active
inactive	22	76	24	inactive	25	31.7	2.2	1	O=C(NCCC1CC1)c1ccc(N2CCN(C(=O)c3ccccc3C(F)(F)F)CC2)nn1	> 60	bioavailability [7]: 46%; Cmax [8]: 900 nM; Tmax [9]: 1 h
inactive	23	92	25	inactive	11				O=C(Nc1nc2ccccc2[nH]1)c1ccc(N2CCN(C(=O)c3ccccc3C(F)(F)F)CC2)nn1	< 30	clearance [14]: 21.7 mL/min/kg; AUC(0-inf) [15]: 1.6 µM·h; Vd [16]: 1.8 L/kg; half-life [17]: 1.1 h; bioavailability [18]: 19%; AUC(0-inf) [19]: 0.6 µM·h; Tmax [20]: 0.5 h; Cmax [21]: 70 nM
inactive	30	69	32	inactive	12	14.3	1.6	1.8	O=C(NCCC1CC1)c1ccc(N2CCN(C(=O)c3cc(Cl)ccc3C(F)(F)F)CC2)nn1	> 60	bioavailability [22]: 30%; Cmax [23]: 500 nM; Tmax [24]: 2.3 h
